We go through 22 compounds from ChEMBL document CHEMBL1130077, “Synthesis and antitumor properties of N-[2-(dimethylamino)ethyl]carboxamide derivatives of fused tetracyclic quinolines and quinoxalines: a new class of putative topoisomerase inhibitors” (J Med Chem, 1997).

Experiment [1] in a line: Inhibitory concentration against Human Jurkat leukemia (JLC) cell proliferation. The format is functional. In a few lines:
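Human Jurkat leukemia (JL_C) cells at 3.75 × 10³ per well, cultured 4 days with drug. Sulforhodamine read-out. IC50 is the concentration reducing cell number to 50% of untreated controls. Duplicate independent assays, coefficient of variation 6.3%.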

Experiment [2] can be described thus: Inhibitory concentration against Murine Lewis lung carcinoma (LLC) cell proliferation. As to conditions: Mus musculus. The format is functional, cell-based. In a few lines: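 Lewis lung carcinoma (LLTC) cells plated at 10³ per well and exposed to drug for 4 days. Growth was measured by sulforhodamine assay. IC50 is the concentration giving 50% of control cell number. Independent assays were run in duplicate, with a coefficient of variation of 12%.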

Experiment [3] in a line: Inhibitory concentration to reduce cell number to 50% of Murine P388 leukemia cell culture. The format is functional, Mus musculus. In short, it runs like this:
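Murine P388 leukemia cells seeded at 4.5 × 10³ per well and grown 3 days with drug. Growth was read by [³H]TdR uptake. IC50 is the drug concentration that reduces cell number to 50% of control cultures. Independent assays were run in duplicate, with a coefficient of variation of 12%.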

The nature of experiment [4]: Ratio of inhibitory concentration of Human Jurkat leukemia A (JLA) and Human Jurkat leukemia C (JLC). The format is functional. In a few lines: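 Human Jurkat leukemia cells (JLC) and their amsacrine-resistant derivative (JLA) were seeded at 3.75 × 10³ cells/well and grown 4 days with drug. Growth was read by sulforhodamine assay. IC50 is the drug level cutting cell number to 50% of control cultures; the ratio is IC50(JLA)/IC50(JLC). Independent assays were run in duplicate; CVs were 9.3% (JLA) and 6.3% (JLC).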

Experiment [5] is described as follows: Ratio of inhibitory concentration of Human Jurkat leukemia D (JLD) and Human Jurkat leukemia C (JLC). The format is functional. In a few lines:
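Parental Jurkat (JL_C) and its amsacrine-resistant (JL_A) and doxorubicin-resistant (JL_D) derivatives, each seeded at 3.75 × 10³ per well for 4 days of drug exposure. Sulforhodamine assay gave IC50 (50% of control cell number). The ratio is resistant-line IC50 over JL_C IC50. Duplicate assays; coefficients of variation 9.3% (JL_A) and 5.7% (JL_D).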

As to `COc1cc([C@@H]2c3cc4c(cc3[C@@H](O[C@@H]3O[C@@H]5CO[C@@H](C)O[C@H]5[C@H](O)[C@H]3O)[C@H]3COC(=O)[C@H]23)OCO4)cc(OC)c1O` [ETOPOSIDE], the results for the 50% inhibitory concentration (IC50) in experiment [1], in experiment [2] and in experiment [3] were 0.16 µM, 0.18 µM and 0.025 µM, respectively. Further, the IC50 ratio in experiment [4] is 13; in experiment [5] it was 90.

Regarding `CN(C)CCNC(=O)c1cccc2nc3c(nc12)-c1ccccc1C3`, the IC50 (as a rule, the concentration that inhibits the measured activity by half) in experiment [1] came out at 0.55 µM; in experiment [2], 0.39 µM; in experiment [3], 0.36 µM. Besides, the IC50 ratio in experiment [4] and in experiment [5] was 1 in each case.

`CN(C)CCNC(=O)c1cc(Cl)cc2nc3c(nc12)oc1ccccc13`: the figures for the IC50 in experiment [1], in experiment [2] and in experiment [3] were 1.5 µM, 1.4 µM and 6.8 µM, respectively. Moreover, the values for the IC50 ratio in experiment [4] and in experiment [5] were 1.2 and above 1.3, respectively.

On to `CN(C)CCNC(=O)c1cccc2c(C(=O)NCCN(C)C)c3sc4ccccc4c3nc12`, for which the IC50 worked out at 0.034 µM in experiment [1], 0.03 µM in experiment [2] and 0.025 µM in experiment [3]. The IC50 ratio was found to be 0.5 in experiment [4] and 0.9 in experiment [5].

Take `CN(C)CCNC(=O)c1cccc2nc3c(nc12)-c1ccccc1C3=O`: the concentration for half-maximal inhibition (IC50) in experiment [1] was determined as 1.1 µM; in experiment [2], 0.88 µM; in experiment [3] it was 0.7 µM. The IC50 ratio in experiment [4] came out at 1; in experiment [5], 1.1.

`COc1cccc2c1C(=O)c1c(O)c3c(c(O)c1C2=O)C[C@@](O)(C(=O)CO)C[C@@H]3O[C@H]1C[C@H](N)[C@H](O)[C@H](C)O1` [DOXORUBICIN]: the IC50 in experiment [1] worked out at 0.0096 µM; in experiment [2] it was 0.022 µM; in experiment [3] it was 0.015 µM. The IC50 ratio in experiment [4] was found to be 4.4; in experiment [5], 90.

`CN(C)CCNC(=O)c1cc(Cl)cc2[nH]c3c4ccccc4nc-3nc12`: the figures for the IC50 in experiment [1], in experiment [2] and in experiment [3] were 0.3 µM, 0.36 µM and 15 µM, respectively. The values for the IC50 ratio in experiment [4] and in experiment [5] were 1.2 and 1.3, respectively.

In the case of `CN(C)CCNC(=O)c1cc(Cl)cc2nc3oc4ccccc4c3nc12`, the IC50 in experiment [1] was above 2 µM; in experiment [2], above 2 µM; in experiment [3], 5.8 µM.

On to `CN(C)CCNC(=O)c1cccc2nc3sc4ccccc4c3nc12`, for which the half-maximal inhibitory concentration (IC50) in experiment [1] was 0.15 µM; in experiment [2], 0.11 µM; in experiment [3], 0.1 µM. The IC50 ratio in experiment [4] amounted to 1.9; in experiment [5] it was 2.7.

Consider `CN(C)CCNC(=O)c1cccc2[nH]c3c4ccccc4nc-3nc12`, for which the half-inhibitory concentration (IC50) is 1.4 µM in experiment [1], 0.99 µM in experiment [2] and 0.67 µM in experiment [3]. Also, the IC50 ratio in experiment [4] turned out to be 0.9; in experiment [5] it was 1.

For `CN(C)CCNC(=O)c1cccc2cc3c(nc12)-c1ccccc1C3=O`, the values for the half-maximal inhibitory concentration (IC50) in experiment [1], in experiment [2] and in experiment [3] were 0.18 µM, 0.091 µM and 0.13 µM, respectively. The IC50 ratio in experiment [4] worked out at 1.2; in experiment [5] it was 0.9.

For `CN(C)CCNC(=O)c1cccc2cc3sc4ccccc4c3nc12`, the IC50 in experiment [1] came out at 0.17 µM; in experiment [2], 0.066 µM; in experiment [3], 0.046 µM. The IC50 ratio in experiment [4] stood at 1.5; in experiment [5], 1.6.

Consider `CN(C)CCNC(=O)c1cccc2cc3[nH]c4ccccc4c3nc12`, for which the IC50 was determined as 0.45 µM in experiment [1], 0.29 µM in experiment [2] and 0.37 µM in experiment [3]. The IC50 ratio in experiment [4] was determined as 1; in experiment [5], 1.1.

Turning to `CN(C)CCNC(=O)c1cccc2cc3c(nc12)C(=O)c1ccccc1-3`, the IC50 in experiment [1] amounted to 0.37 µM; in experiment [2], 0.15 µM; in experiment [3], 0.085 µM. In addition, the IC50 ratio in experiment [4] and in experiment [5] was 0.9 each time.

For `CC[C@@]1(O)C(=O)OCc2c1cc1n(c2=O)Cc2cc3ccccc3nc2-1` [CAMPTOTHECIN], the IC50 is 0.0056 µM in experiment [1] and 0.033 µM in experiment [2]. Besides, the results for the IC50 ratio in experiment [4] and in experiment [5] were 2 and 1.4, respectively.

On to `CN(C)CCNC(=O)c1cc(Cl)cc2[nH]c3nc4ccccc4c-3nc12`, for which the IC50 in experiment [1] was determined as 0.98 µM; in experiment [2], 0.7 µM; in experiment [3], 1.6 µM. Moreover, the IC50 ratio in experiment [4] worked out at 0.8; in experiment [5], 0.9.

For `CN(C)CCNC(=O)c1cccc2cc3oc4ccccc4c3nc12`, the IC50 in experiment [1] stood at 0.43 µM; in experiment [2], 0.21 µM; in experiment [3] it was 0.17 µM. For the same compound, the IC50 ratio in experiment [4] and in experiment [5] was 1.2 throughout.

Take `COc1cc(NS(C)(=O)=O)ccc1Nc1c2ccccc2nc2ccccc12` [AMSACRINE]: the IC50 stood at 0.037 µM in experiment [1], 0.012 µM in experiment [2] and 0.02 µM in experiment [3]. In addition, the IC50 ratio in experiment [4] was 85; in experiment [5], 74.

For `CN(C)CCNC(=O)c1cccc2cc3c(nc12)-c1ccccc1C3`, the IC50 was 0.32 µM in experiment [1], 0.19 µM in experiment [2] and 0.088 µM in experiment [3]. In addition, the IC50 ratio in experiment [4] is 1.8; in experiment [5], 1.9.

As for `CN(C)CCNC(=O)c1cccc2cc3ccccc3nc12`, the values for the concentration for half-maximal inhibition (IC50) in experiment [1] and in experiment [3] were 0.58 µM and 0.098 µM, respectively.

In the case of `CN(C)CCNC(=O)c1cccc2nc3c(nc12)oc1ccccc13`, the IC50 in experiment [1] was 2.6 µM; in experiment [2], 1.7 µM; in experiment [3], 2.2 µM. The IC50 ratio in experiment [4] and in experiment [5] was 1 in each case.

Regarding `CN(C)CCNC(=O)c1cccc2cc3c(nc12)-c1ccccc1S3(=O)=O`, the IC50 came out at 0.86 µM in experiment [1], 0.43 µM in experiment [2] and 1.8 µM in experiment [3]. In addition, the IC50 ratio in experiment [4] is 3.2; in experiment [5], 4.2.
